From ChEMBL document CHEMBL1130280, “2-(1-Naphthyloxy)ethylamines with enhanced affinity for human 5-HT1D beta (h5-HT1B) serotonin receptors” (J Med Chem, 1997) come the findings set out here.

Test [1] addresses 5-hydroxytryptamine receptor 1B (Homo sapiens, UniProt P28222). Put plainly: Agonist activity to the human recombinant 5-hydroxytryptamine 1B receptor. The format is functional. Put shortly:
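CHO Pro 5 cells stably transfected with human recombinant 5-HT1Dβ receptors. Compound was added to the culture medium for 30 min at 37 °C. The reaction was stopped with cold ethanolic 5 mM EDTA (2:1 v/v), and extracted cAMP was quantified by enzyme immunoassay, with serotonin as the reference agonist.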

The target of test [2] is T1, 5-hydroxytryptamine receptor 1D (Homo sapiens, UniProt P28221). Put plainly: Compound was tested for its binding affinity against human recombinant 5-hydroxytryptamine 1D receptor alpha for comparison purpose.
Test [3] addresses T1, 5-hydroxytryptamine receptor 1D. Put plainly: Compound was tested for its agonist activity against human 5-hydroxytryptamine 1D receptor alpha for comparison purpose. The format is functional.
The target is the same in test [4]. Put plainly: Compound was tested for its agonist activity against human recombinant 5-hydroxytryptamine 1D receptor alpha for comparison purpose. The format is functional.

In general, Ki refers to a measure of affinity in units of concentration, obtained from inhibition or displacement.

Sequence of 5-hydroxytryptamine receptor 1B (P28222 whole entry): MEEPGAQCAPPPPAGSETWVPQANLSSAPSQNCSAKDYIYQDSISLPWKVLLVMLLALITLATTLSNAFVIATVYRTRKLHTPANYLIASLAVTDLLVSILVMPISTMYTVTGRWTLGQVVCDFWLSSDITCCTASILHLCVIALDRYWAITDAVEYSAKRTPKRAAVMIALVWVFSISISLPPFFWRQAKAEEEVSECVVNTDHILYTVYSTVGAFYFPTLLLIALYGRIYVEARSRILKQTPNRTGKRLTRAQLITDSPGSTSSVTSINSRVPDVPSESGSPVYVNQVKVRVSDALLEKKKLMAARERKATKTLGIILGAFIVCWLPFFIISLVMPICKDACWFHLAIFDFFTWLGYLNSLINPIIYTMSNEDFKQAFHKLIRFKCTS
T1 sequence (P28221 whole entry): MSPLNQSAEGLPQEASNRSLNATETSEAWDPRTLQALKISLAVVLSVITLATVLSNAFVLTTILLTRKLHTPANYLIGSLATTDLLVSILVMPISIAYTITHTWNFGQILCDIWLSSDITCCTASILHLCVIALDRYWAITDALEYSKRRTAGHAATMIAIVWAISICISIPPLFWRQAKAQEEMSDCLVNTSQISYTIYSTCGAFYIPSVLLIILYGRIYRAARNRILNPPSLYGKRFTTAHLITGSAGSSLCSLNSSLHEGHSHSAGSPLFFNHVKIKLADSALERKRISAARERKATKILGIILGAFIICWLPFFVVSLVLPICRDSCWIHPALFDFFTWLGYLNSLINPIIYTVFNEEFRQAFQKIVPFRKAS

On to `CN(C)CCCOc1ccccc1`, for which the Ki in test [1] was > 10 µM. Regarding `CCNCCOc1cccc2ccccc12`, the inhibition constant Ki in test [1] turned out to be 0.066 µM. On to `CNCCOc1ccccc1`, for which the values for the Ki in test [2] and in test [1] were 1.8 µM and 5.96 µM, respectively. In the case of `CN(C)CCCCOc1cccc2ccccc12`, the Ki in test [1] was 0.47 µM.

With `CCCN(C)CCCOc1ccccc1C1CCCC1`, the Ki in test [2] amounted to 0.143 µM; in test [1] it was 1.2 µM. On to `CN(C)CCCOc1cccc2ccccc12`, for which the Ki in test [1] came to 0.255 µM. As for `CNCCCOc1ccccc1`, the inhibition constant Ki in test [1] is 3.45 µM. Regarding `CCCNCCOc1cccc2ccccc12`, in test [1], the Ki was found to be 0.2 µM. As for `CCCCN(CC)CCOc1cccc2ccccc12`, the results for the Ki in test [2] and in test [1] were 0.112 µM and 1.23 µM, respectively. Regarding `CNCCOc1cccc2ccccc12`, the Ki in test [1] stood at 0.026 µM; in test [3] it was 0.034 µM. For the compound `CC(C)NCCOc1cccc2ccccc12`, the Ki in test [1] was determined as 0.12 µM.

With `CN(C)CCOc1cccc2ccccc12`, the Ki in test [1] is 0.094 µM. For `CC(C)NCCOc1cccc2[nH]ccc12`, the Ki in test [1] was 1.12 µM. Turning to `CC(C)NCCCOc1cccc2ccccc12`, the Ki in test [1] came out at 7.66 µM. Turning to `CN(C)CCCNc1ccccc1`, the Ki in test [1] was > 10 µM. Consider `CC(C)NCCCOc1cccc2[nH]ccc12`, for which the Ki in test [1] is > 10 µM.

On to `CCCN(C)CCOc1ccccc1C1CCCC1`, for which the Ki in test [2] is 0.082 µM; in test [1] it was 0.425 µM. On the same counts, the results for `CN(CCOc1cccc2ccccc12)Cc1ccccc1` are 0.59 µM and 0.26 µM.

With `CCCN(C)CCOc1cccc2ccccc12`, the results for the Ki in test [2] and in test [1] were 0.103 µM and 0.75 µM, respectively. Take `CNCCOc1cccc(C)c1C`: the Ki in test [1] is 0.316 µM. Regarding `CCCCN(CCCC)CCOc1cccc2ccccc12`, the Ki in test [1] stood at 2.68 µM. `OCCNCCOc1cccc2ccccc12`: the figures for the Ki in test [4] and in test [1] were 0.068 µM and 0.107 µM, respectively.

Turning to `NCCOc1cccc2ccccc12`, the Ki in test [1] was determined as 0.1 µM. On the same count and under the same terms, next, `NCCCOc1cccc2ccccc12`: 0.29 µM. In the case of `CC(C)NCC(O)COc1cccc2[nH]ccc12` (racemic) [PINDOLOL], the Ki in test [1] is > 10 µM. In the case of `CC(C)NCC(O)COc1cccc2[nH]ccc12` (single isomer, unassigned; (-)) [PINDOLOL], in test [1], the Ki was found to be 2.6 µM.
